This passage reports Ratio IC50, IC50 and inhibition results from ChEMBL document CHEMBL1142412, “Bis-(-)-nor-meptazinols as novel nanomolar cholinesterase inhibitors with high inhibitory potency on amyloid-beta aggregation” (J Med Chem, 2008).

The species entered for one assay is Mus musculus. As to the kind of experiment: Selectivity for mouse brain AChE over mouse serum BChE. It counts as tissue-based.
For assay [1], the target named is T1, Acetylcholinesterase (Homo sapiens, UniProt P22303). As to the kind of experiment: Inhibition of human recombinant AChE-induced amyloid beta aggregation by thioflavin T fluorescence method. Summed up: (§1)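 Aβ(1–40), stock from HFIP, dissolved in DMSO, final 230 µM, incubated 48 h at room temperature in 0.215 M sodium phosphate pH 8.0 with human recombinant AChE (final 2.3 µM, Aβ:AChE 100:1) ± inhibitor. […] Run in duplicate.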

Assay [2] concerns the target T1, Acetylcholinesterase. As to the kind of experiment: Inhibition of human recombinant AChE-induced amyloid beta aggregation at 100 uM by thioflavin T fluorescence method. Put shortly:
as §1

For assay [3], the target named is T1, Acetylcholinesterase. Description: Inhibition of human recombinant AChE-induced amyloid beta aggregation at 200 uM by thioflavin T fluorescence method. Put shortly: as §1
Assay [4] addresses T2, Acetylcholinesterase (Mus musculus, UniProt P21836).
T2 sequence (P21836 whole entry): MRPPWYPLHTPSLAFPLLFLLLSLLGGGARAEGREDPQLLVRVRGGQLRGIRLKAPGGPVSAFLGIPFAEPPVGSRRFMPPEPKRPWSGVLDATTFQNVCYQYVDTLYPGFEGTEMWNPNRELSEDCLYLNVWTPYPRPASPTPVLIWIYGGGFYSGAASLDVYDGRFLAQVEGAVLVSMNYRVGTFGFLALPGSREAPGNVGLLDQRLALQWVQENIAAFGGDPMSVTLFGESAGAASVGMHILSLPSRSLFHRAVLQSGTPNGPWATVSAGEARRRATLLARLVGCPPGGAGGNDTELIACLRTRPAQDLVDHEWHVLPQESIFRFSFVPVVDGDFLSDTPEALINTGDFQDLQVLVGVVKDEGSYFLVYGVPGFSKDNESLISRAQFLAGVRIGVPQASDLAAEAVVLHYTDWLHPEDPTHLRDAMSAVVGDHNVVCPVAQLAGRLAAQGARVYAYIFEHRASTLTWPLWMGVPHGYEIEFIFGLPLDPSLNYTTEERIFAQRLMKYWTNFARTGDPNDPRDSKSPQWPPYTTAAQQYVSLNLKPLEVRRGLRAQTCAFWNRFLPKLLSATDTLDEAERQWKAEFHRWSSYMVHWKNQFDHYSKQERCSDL
Description: Inhibition of mouse brain AChE.

The target in another assay is Cholinesterase (Mus musculus, UniProt Q03311). Description: Inhibition of mouse serum BChE. Put shortly: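 Modified Ellman assay with mouse serum as the enzyme source. Inhibitor at several concentrations, preincubated 20 min at 37 °C with DTNB. Substrate butyrylthiocholine iodide 0.05 mM. ΔA412 read at 25 °C. IC50 by nonlinear regression of log concentration–response. Mean ± SEM of at least three independent measures.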
Sequence of Cholinesterase (Q03311 whole entry): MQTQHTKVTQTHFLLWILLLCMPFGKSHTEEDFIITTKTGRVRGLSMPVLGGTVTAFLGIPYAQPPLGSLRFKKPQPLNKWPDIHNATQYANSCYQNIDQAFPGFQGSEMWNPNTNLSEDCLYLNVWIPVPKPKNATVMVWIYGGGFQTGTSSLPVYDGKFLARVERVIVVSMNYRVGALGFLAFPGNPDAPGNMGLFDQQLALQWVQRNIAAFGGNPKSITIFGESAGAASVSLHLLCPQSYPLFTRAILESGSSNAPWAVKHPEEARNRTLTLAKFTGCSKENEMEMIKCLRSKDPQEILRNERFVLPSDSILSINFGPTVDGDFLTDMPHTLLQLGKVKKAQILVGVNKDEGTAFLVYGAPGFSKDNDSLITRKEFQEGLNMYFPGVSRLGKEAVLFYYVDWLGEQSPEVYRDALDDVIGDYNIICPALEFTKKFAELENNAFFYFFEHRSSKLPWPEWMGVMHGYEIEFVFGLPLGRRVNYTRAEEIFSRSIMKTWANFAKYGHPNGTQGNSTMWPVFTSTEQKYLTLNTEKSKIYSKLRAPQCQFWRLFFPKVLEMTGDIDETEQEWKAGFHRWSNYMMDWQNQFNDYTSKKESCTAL

T1 sequence (P22303 whole entry): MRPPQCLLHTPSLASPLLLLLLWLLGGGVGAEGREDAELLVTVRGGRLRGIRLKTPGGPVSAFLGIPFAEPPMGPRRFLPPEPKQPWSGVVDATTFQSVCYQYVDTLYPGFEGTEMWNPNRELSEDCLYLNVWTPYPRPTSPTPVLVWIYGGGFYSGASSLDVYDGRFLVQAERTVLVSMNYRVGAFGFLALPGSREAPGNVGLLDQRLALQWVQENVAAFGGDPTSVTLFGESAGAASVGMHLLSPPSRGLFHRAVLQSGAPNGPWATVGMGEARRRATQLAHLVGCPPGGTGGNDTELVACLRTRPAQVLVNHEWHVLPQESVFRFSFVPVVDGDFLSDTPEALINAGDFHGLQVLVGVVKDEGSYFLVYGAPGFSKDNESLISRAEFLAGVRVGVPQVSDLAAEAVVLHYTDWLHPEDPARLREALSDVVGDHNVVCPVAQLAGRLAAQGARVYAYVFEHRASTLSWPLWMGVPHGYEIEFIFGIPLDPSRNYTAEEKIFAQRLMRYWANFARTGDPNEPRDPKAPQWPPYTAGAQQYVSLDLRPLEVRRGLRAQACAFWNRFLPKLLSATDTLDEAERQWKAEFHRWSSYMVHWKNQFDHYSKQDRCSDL

`CC[C@@]1(c2cccc(O)c2)CCCCN(CCCCCCCCCN2CCCC[C@@](CC)(c3cccc(O)c3)C2)C1`: in the assay filed under Mus musculus, the Ratio IC50 stood at 2.6. Moreover, on Acetylcholinesterase [1], the IC50 – broadly, the concentration that gives 50% inhibition – is 16.6 µM. In addition, the inhibition (in general, the percentage by which the read-out fell short of the control) at Acetylcholinesterase [2] amounted to 90.8%; on Acetylcholinesterase [3], 99.2%.

As to `CC[C@@]1(c2cccc(O)c2)CCCCN(CCN2CCCC[C@@](CC)(c3cccc(O)c3)C2)C1`, the Ratio IC50 in the assay filed under Mus musculus amounted to 0.0029.

For `CC[C@@]1(c2cccc(O)c2)CCCCN(CCCCN2CCCC[C@@](CC)(c3cccc(O)c3)C2)C1`, in the assay listed under Mus musculus, the Ratio IC50 worked out at 0.0049.

As for `CC[C@@]1(c2cccc(O)c2)CCCCN(CCCN2CCCC[C@@](CC)(c3cccc(O)c3)C2)C1`, in the assay filed under Mus musculus, the Ratio IC50 is 0.0031.

For the compound `CC[C@@]1(c2cccc(O)c2)CCCCN(CCCCCCCCCCN2CCCC[C@@](CC)(c3cccc(O)c3)C2)C1`, in the assay filed under Mus musculus, the Ratio IC50 amounted to 1.8. Further, the IC50 on Acetylcholinesterase [1] is 5.8 µM. In addition, the inhibition was determined as 95.8% on Acetylcholinesterase [2] and 98.4% on Acetylcholinesterase [3].

For the compound `CC[C@@]1(c2cccc(O)c2)CCCCN(CCCCCCCCCCCCN2CCCC[C@@](CC)(c3cccc(O)c3)C2)C1`, the Ratio IC50 in the assay listed under Mus musculus amounted to 2.4.

Regarding `CC[C@@]1(c2cccc(O)c2)CCCCN(CCCCCCCCCCCN2CCCC[C@@](CC)(c3cccc(O)c3)C2)C1`, the Ratio IC50 in the assay filed under Mus musculus was determined as 3.1.

As for `CC[C@@]1(c2cccc(O)c2)CCCCN(CCCCCCCCN2CCCC[C@@](CC)(c3cccc(O)c3)C2)C1`, the Ratio IC50 in the assay listed under Mus musculus was 0.8. For the same compound, the inhibition on Acetylcholinesterase [2] was 0%; at Acetylcholinesterase [3], 15.2%.

As to `CCC1(c2cccc(O)c2)CCCCN(C)C1` (single isomer, unassigned; (-)) [MEPTAZINOL], in the assay filed under Mus musculus, the Ratio IC50 worked out at 0.37. Besides, on Acetylcholinesterase [3], the inhibition stood at 0%. The IC50 was 41 µM against Acetylcholinesterase [4] and 15 µM at Cholinesterase.

For the compound `CC[N+](C)(CC)CCC[n+]1c(-c2ccccc2)c2cc(N)ccc2c2ccc(N)cc21`, the inhibition came out at 85.6% at Acetylcholinesterase [2] and 98.6% on Acetylcholinesterase [3].

For the compound `CC[C@@]1(c2cccc(O)c2)CCCCN(CCCCCCN2CCCC[C@@](CC)(c3cccc(O)c3)C2)C1`, the Ratio IC50 in the assay filed under Mus musculus came to 0.098.

On to `CCC1(c2cccc(O)c2)CCCCN(CCCCCN2CCCC[C@@](CC)(c3cccc(O)c3)C2)C1` (single isomer, unassigned; (-)), for which the Ratio IC50 in the assay listed under Mus musculus is 0.048. Besides, the IC50 against Acetylcholinesterase [4] stood at 1 µM; at Cholinesterase, 0.192 µM.

For the compound `CC[C@@]1(c2cccc(O)c2)CCCCN(CCCCCCCN2CCCC[C@@](CC)(c3cccc(O)c3)C2)C1`, the Ratio IC50 in the assay listed under Mus musculus amounted to 0.38.
